Calls of active or inactive are those of the source. The calls are words filed in the database; no cut-off is given here.

The test system of series [1] is Mus musculus. The series is described as follows: Induction of PXR-dependent CYP3A11 protein expression in C57BL/6 mouse liver at 5 to 25 mg dosed as oral gavage as single bolus and measured after 24 hrs relative to control. In kind it is functional, organism-based. The method in brief:
(§1)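 Male C57BL/6 mice, 6–7 weeks old, three per group. Single oral gavage bolus of 5, 10 or 25 mg in olive oil vehicle; vehicle-only controls. Killed at 24 h. Tissue PXR mRNA measured; PXR, CYP3A11 and MDR1 protein measured by immunoblot.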

In series [2] the target is T1, Nuclear receptor subfamily 1 group I member 2 (Homo sapiens, UniProt O75469).
T1 sequence (O75469 whole entry): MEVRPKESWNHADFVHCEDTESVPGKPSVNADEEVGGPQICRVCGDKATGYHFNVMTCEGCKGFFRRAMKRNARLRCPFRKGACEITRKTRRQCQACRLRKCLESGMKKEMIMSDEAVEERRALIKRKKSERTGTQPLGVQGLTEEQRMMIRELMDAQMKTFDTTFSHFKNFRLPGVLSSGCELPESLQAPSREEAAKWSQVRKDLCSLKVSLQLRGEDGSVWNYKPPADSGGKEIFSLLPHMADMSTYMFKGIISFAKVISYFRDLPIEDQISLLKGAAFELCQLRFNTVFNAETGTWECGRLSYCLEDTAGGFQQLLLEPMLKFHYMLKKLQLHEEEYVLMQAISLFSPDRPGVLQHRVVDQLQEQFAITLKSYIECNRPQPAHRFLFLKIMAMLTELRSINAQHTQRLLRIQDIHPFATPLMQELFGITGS
The series is described as follows: Agonist activity at PXR in human HT29-MTX cells assessed as increase in PXR protein expression at 1 to 25 uM incubated for 24 hrs by immunoblot analysis. In kind it is cell-based. Background: Immunoblotting shows a protein as a band on a membrane.

Series [3] deals with T1, Nuclear receptor subfamily 1 group I member 2. The series is described as follows: Agonist activity at PXR in human HepG2 cells assessed as stimulation of CYP450-mediated alpha-tocopherol metabolites efflux at 25 uM. It is filed as cell-based. To be noted: hepg2, 25 µM.
Series [4] shares this target. As to the kind of experiment: Agonist activity at PXR in human HepG2 cells assessed as increase in CYP3A4 protein expression at 1 to 25 uM incubated for 24 hrs by immunoblot analysis. In kind it is cell-based. Conditions: hepg2, 24 h. The method in brief:
(§2)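 HepG2 cells, passages 2–10, treated 24 h with 1 and 25 μM. Lysates sonicated on ice; 20 μg protein run on 10–12% SDS-PAGE and immunoblotted with anti-PXR or anti-CYP3A4. Bands normalized to housekeeping protein and expressed relative to control (=1).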

The target is the same in series [5]. The series is described as follows: Agonist activity at PXR in human HepG2 cells assessed as increase in PXR protein expression at 1 to 25 uM incubated for 24 hrs by immunoblot analysis. To be noted: hepg2, 24 h. In kind it is cell-based. The gist of the method: as §2
Series [6] shares this target. The series is described as follows: Agonist activity at PXR in human HepaRG cells assessed as increase in PXR protein expression at 1 to 25 uM incubated for 24 hrs by immunoblot analysis. In kind it is cell-based.
Series [7] shares this target. The series is described as follows: Agonist activity at PXR in human HT29 cells assessed as increase in PXR protein expression at 1 to 25 uM incubated for 24 hrs by immunoblot analysis. It is filed as cell-based.
Series [8] in a line: Toxicity in C57BL/6 mouse assessed as effect on animal behavior at <=25 mg dosed as oral gavage as single bolus and measured after 24 hrs relative to control. It is filed as organism-based. To be noted: in vivo. The method in brief:
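Male C57BL/6 mice, 6–7 weeks old, three per group. Single oral gavage bolus of 5, 10, 25, 50 or 100 mg in olive oil vehicle. Observed at 24 h for mortality, gross appearance and behavior, then post-mortem examination of liver and main organs.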

Series [9] deals with Mus musculus. As to the kind of experiment: Induction of PXR mRNA expression in C57BL/6 mouse liver at 5 to 25 mg dosed as oral gavage as single bolus and measured after 24 hrs relative to control. In kind it is functional, organism-based. The gist of the method: as §1
Series [10] is described as follows: Toxicity in C57BL/6 mouse assessed as mortality at 50 mg dosed as oral gavage as single bolus and measured after 24 hrs relative to control. It is filed as organism-based. Conditions: in vivo, read-out: Activity. The gist of the method:
(§3)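 Male C57BL/6 wild-type mice aged 6–7 weeks, 3 per group. Single bolus by oral gavage in an olive-oil vehicle, with vehicle-only controls and dose groups of 5, 10, 25, 50 and 100 mg. Animals were checked 24 h after dosing by gross appearance and behaviour, then killed, and liver and main organs were examined post-mortem.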

Series [11] has as its target T1, Nuclear receptor subfamily 1 group I member 2. The series is described as follows: Agonist activity at PXR in human HepG2 cells assessed as stimulation of CYP450-mediated alpha-tocopherol metabolites production at 25 uM. To be noted: hepg2, 25 µM. It is filed as cell-based.
Series [12] has the same target. As to the kind of experiment: Agonist activity at PXR in human HT29-MTX cells assessed as increase in CYP3A4 protein expression at 1 to 25 uM incubated for 24 hrs by immunoblot analysis. In kind it is cell-based.
For series [13] the target is unchanged. The series is described as follows: Agonist activity at His-tagged PXR-LBD/SRC-1p (unknown origin) expressed in Escherichia coli BL21(DE3) at 10 uM by coactivator recruitment based Alpha-screen assay. (In Alpha technology, singlet oxygen from a donor bead excites a nearby acceptor bead.)
For series [14] the target is unchanged. As to the kind of experiment: Agonist activity at PXR in human HepaRG cells assessed as reversion of PXR antagonist sulforaphane-induced suppression of CYP3A4 expression at 10 uM incubated for 24 hrs by immunoblot analysis. In kind it is cell-based.
Series [15] concerns the target T2, Oxysterols receptor LXR-beta (Homo sapiens) (UniProt P55055).
T2 sequence (whole entry): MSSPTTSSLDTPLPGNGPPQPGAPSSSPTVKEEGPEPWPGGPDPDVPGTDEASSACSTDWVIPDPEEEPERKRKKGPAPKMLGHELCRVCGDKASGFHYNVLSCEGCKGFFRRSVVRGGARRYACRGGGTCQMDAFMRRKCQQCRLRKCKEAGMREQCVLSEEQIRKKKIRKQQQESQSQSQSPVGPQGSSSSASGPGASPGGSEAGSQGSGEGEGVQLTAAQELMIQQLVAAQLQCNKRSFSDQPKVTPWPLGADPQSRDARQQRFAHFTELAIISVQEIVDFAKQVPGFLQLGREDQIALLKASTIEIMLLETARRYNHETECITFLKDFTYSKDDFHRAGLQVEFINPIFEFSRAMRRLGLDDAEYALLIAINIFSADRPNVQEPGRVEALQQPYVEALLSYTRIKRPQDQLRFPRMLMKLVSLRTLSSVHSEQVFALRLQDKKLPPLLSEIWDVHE
The series is described as follows: Agonist activity at LXR-beta (unknown origin) at 10 uM by coactivator recruitment based Alpha-screen assay.

Series [16] deals with T3, PXR (Nuclear receptor subfamily 1 group I member 2) (Homo sapiens, UniProt O75469).
T3 sequence (O75469 whole entry): T1 sequence (O75469 whole entry)
As to the kind of experiment: Agonist activity at His-tagged PXR-LBD/SRC-1p (unknown origin) expressed in Escherichia coli BL21(DE3) by coactivator recruitment based Alpha-screen assay relative to T0901317. Conditions: read-out: Efficacy.

Series [17] in a line: Toxicity in C57BL/6 mouse assessed as mortality at 100 mg dosed as oral gavage as single bolus and measured after 24 hrs relative to control. In kind it is organism-based. To be noted: in vivo, read-out: Activity. The method in brief:
as §3

In series [18] the target is T1, Nuclear receptor subfamily 1 group I member 2. As to the kind of experiment: Binding affinity to His-tagged PXR-LBD (unknown origin) expressed in Escherichia coli BL21 Gold by ITC analysis. The method in brief:
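ITC at 37 °C in 25 mM HEPES pH 7.5, 150 mM NaCl, 8% v/v DMSO final. His-tagged PXR-LBD (tag not removed, gel-filtration purified) at 3 μM in cell; ligand at 60 μM in syringe, injected in 10 μL aliquots.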

In general, Kd refers to the constant that tells how readily two partners part at equilibrium. A lower Kd goes with a tighter complex. In the case of `C/C(=C\CC/C(C)=C/CC[C@]1(C)CCc2cc(O)cc(C)c2O1)CC/C=C(\C)C(=O)O`, the outcome in the series on Mus musculus [1] was Active. The Activity entry is on record as “Active” in series [2]; “Active” in [3]; “Dose-dependent effect” in series [4]; “Dose-dependent effect” in series [5]; “Active” in series [6]; “Active” in [7]. In addition, the Activity result was “Non-Toxic” in series [8]; “Dose-dependent effect” with Mus musculus [9]; “Active” in [11]; “Active” in series [12]; “Active” in series [13]; “Active” in series [14]. Besides, the mortality at 24 h in [10] turned out to be 33%; in series [17], 100%. Also, in series [15], the outcome was inactive. Besides, the Emax in series [16] was 103%. The affinity in series [18], expressed as Kd, was 0.33 µM.

The record behind these values is ChEMBL document CHEMBL4402582, “Garcinoic Acid Is a Natural and Selective Agonist of Pregnane X Receptor” (J Med Chem, 2020).
